Data: ChEMBL document CHEMBL1128328, “Identification of efficient pentapeptide substrates for the tyrosine kinase pp60c-src” (J Med Chem, 1995)

What was measured:
[1] = tested on: CC[C@H](C)[C@H](NC(C)=O)C(=O)N[C@@H](Cc1ccc(O)cc1)C(=O)NCC(=O)N[C@@H](CCC(=O)O)C(=O)N[C@@H](Cc1ccccc1)C(N)=O; assay: (§1) Maximum enzyme velocity(Vmax) of peptide phosphorylation by pp60src
How it was run: (§2)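 Same pp60c-src reaction (pH 7.1 MOPS, 200 µM [γ-32P]ATP, 20 µM ADP, 30 min, 30 °C, PEI-cellulose/Cerenkov readout). Two peptide levels, near and ~10× estimated Km (200 µM/2 mM, 25/300 µM, or 50 µM/1 mM depending on peptide). Initial velocities in 4–6 repeats per level, minus zero-time blank. Apparent values from Cornish-Bowden direct linear plot.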

[2] = tested on: CC[C@H](C)[C@H](NC(=O)[C@H](CCC(=O)O)NC(=O)[C@H](CCC(=O)O)NC(=O)[C@H](CCC(=O)O)NC(=O)[C@H](C)N)C(=O)N[C@@H](Cc1ccc(O)cc1)C(=O)NCC(=O)N[C@@H](CCC(=O)O)C(=O)N[C@@H](Cc1ccccc1)C(=O)N[C@@H](CCC(=O)O)C(=O)N[C@@H](C)C(=O)N[C@@H](CCCCN)C(=O)N[C@@H](CCCCN)C(=O)N[C@@H](CCCCN)C(=O)N[C@@H](CCCCN)C(=O)O; assay: as §1; how it was run: as §2
[3] = tested on: CC[C@H](C)[C@H](NC(=O)[C@H](C)NC(=O)[C@H](CC(=O)O)NC(=O)[C@H](CCC(=O)O)NC(C)=O)C(=O)N[C@@H](Cc1ccc(O)cc1)C(N)=O; assay: as §1; how it was run: as §2
[4] = tested on: CC[C@H](C)[C@H](NC(C)=O)C(=O)N[C@@H](Cc1ccc(O)cc1)C(=O)NCC(=O)N[C@@H](CCC(=O)O)C(=O)N[C@@H](Cc1ccccc1)C(N)=O; assay: (§3) Michaelis-Menten (Km) constant for peptide phosphorylation by pp60src; how it was run: as §2
[5] = tested on: CC[C@H](C)[C@H](NC(=O)[C@H](CCC(=O)O)NC(=O)[C@H](CCC(=O)O)NC(=O)[C@H](CCC(=O)O)NC(=O)[C@H](C)N)C(=O)N[C@@H](Cc1ccc(O)cc1)C(=O)NCC(=O)N[C@@H](CCC(=O)O)C(=O)N[C@@H](Cc1ccccc1)C(=O)N[C@@H](CCC(=O)O)C(=O)N[C@@H](C)C(=O)N[C@@H](CCCCN)C(=O)N[C@@H](CCCCN)C(=O)N[C@@H](CCCCN)C(=O)N[C@@H](CCCCN)C(=O)O; assay: as §3; how it was run: as §2
[6] = tested on: CC[C@H](C)[C@H](NC(=O)[C@H](C)NC(=O)[C@H](CC(=O)O)NC(=O)[C@H](CCC(=O)O)NC(C)=O)C(=O)N[C@@H](Cc1ccc(O)cc1)C(N)=O; assay: as §3; how it was run: as §2
[7] = biological target: Proto-oncogene tyrosine-protein kinase Src (Homo sapiens) (UniProt P12931); assay: Incorporation of 32P into phosphopeptide product (3 mM) in pp60c-src phosphorylation assay
How it was run: (§4)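 Human pp60c-src (baculovirus/SF9 recombinant, partially purified), 10 units in 40 µL; 138 mM MOPS pH 7.1, 0.64 mM MgCl2 (calculated free Mg2+ 0.44 mM), BSA 0.37 mg/mL, 200 µM [γ-32P]ATP, 20 µM ADP; peptide at 1 or 3 mM final; 30 min, 30 °C; acid molybdate quench; PEI-cellulose column, 1 M LiCl elution, Cerenkov counting; triplicate, no-peptide blank subtracted.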

[8] = biological target: Proto-oncogene tyrosine-protein kinase Src (Homo sapiens) (UniProt P12931); assay: Incorporation of 32P into phosphopeptide product (1 mM) in pp60c-src phosphorylation assay; how it was run: as §4

Compound | CPM x1000 [7] | CPM x1000 [8] | other results
Proto-oncogene tyrosine-protein kinase Src (Homo sapiens) (from UniProt P12931) | – | – | Vmax [1]: 1.02 µM/min/mg; Vmax [2]: 3.06 µM/min/mg; Vmax [3]: 1.86 µM/min/mg; Km [4]: 368 µM; Km [5]: 100 µM; Km [6]: 880 µM
Ac-EGTYG-NH2 | 89.5 | 63.5 | –
H-RRLIEDAEYAARG-OH | 80.3 | – | –
Ac-GEGTYGV-NH2 | 120 | – | –
Ac-EDAEYA-NH2 | 28.5 | – | –
Ac-IYGEF-NH2 | – | 497 | –
Ac-DAEYA-NH2 | 23.4 | – | –
CC[C@H](C)[C@H](NC(=O)[C@H](CCC(=O)O)NC(=O)[C@H](CCC(=O)O)NC(=O)[C@H](CCC(=O)O)NC(=O)[C@H](C)N)C(=O)N[C@@H](Cc1ccc(O)cc1)C(=O)NCC(=O)N[C@@H](CCC(=O)O)C(=O)N[C@@H](Cc1ccccc1)C(=O)N[C@@H](CCC(=O)O)C(=O)N[C@@H](C)C(=O)N[C@@H](CCCCN)C(=O)N[C@@H](CCCCN)C(=O)N[C@@H](CCCCN)C(=O)N[C@@H](CCCCN)C(=O)O | – | 702 | –
Ac-EDAIY-NH2 | – | 403 | –
